# Assay: Toxicity liver stage against HepG2, at 10uM
# Type: cell-based
# Set-up: test concentration 10 uM, cell line HepG2-A16-CD81EGFP
# Settings: human, HepG2-A16-CD81EGFP cells; read-out: INHIBITION
# Method in brief: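 Uninfected HepG2-A16-CD81EGFP cells, 3 × 10^3 per well, 1536-well, plated on prespotted compound at 10 μM final, parasite-free screening media added to match infected plates; puromycin 10 μM positive, DMSO 0.5% negative; run in parallel with 48 h PbLuc assay at 37 °C, 5% CO2; viability by CellTiter-Glo luminescence, normalized to controls.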
row,SMILES,cytotoxicity at 10 µM [%]
1,O=C(c1ccno1)N1CCOC[C@H](Oc2ccc(C(F)(F)F)cc2)C1,1.48
2,O=C1CCNc2ncc(-c3ccccc3Cl)cc2CN1C1CC1,8.89
3,CCOC(=O)[C@@H]1[C@@H](c2ccccc2)CN2CCNC[C@H]12,3.8
4,COc1ccccc1C(=O)N1CC(=O)N(C2CCCCC2)CC(O)C1 (centres undefined),-3.09
5,CC(C)Cc1nc(OCC(N)=O)c(C#N)c2c1CCCC2,-9.53
6,O=S1(=O)CCC(S(=O)(=O)c2cccc(S(=O)(=O)N3CCCCCC3)c2)C1 (centres undefined),-7.39
7,COc1ccc(-c2csc3c2c(N)nc(=O)n3CCN(C)C)cc1,-49.9
8,COc1ccc(C)cc1NC(=O)Nc1cnc(N2CCOCC2)nc1,-9.67
9,CC(C)Nc1nc2c(c(N(C)C)n1)CCN(C(=O)c1cc[nH]n1)CC2,6.59
10,CSc1nc2ncc3c(=O)n(CCN4CCCCC4)ccc3n2n1,5.23
11,Cc1ccc(N2CCN(C(=O)COc3nccc(C)n3)CC2)nn1,-25.1
12,Cc1nnc(NC(=O)C(C)n2ncc(Br)c2C)s1 (centres undefined),1.81
13,CN(C)C(=O)C1CCCN(C(=O)c2ccccc2-n2cc(CN)cn2)C1 (centres undefined),11.6
14,Cc1cc(CCC(=O)O)nc(C2CCCN2c2ccnc(C)n2)n1 (centres undefined),-8.12
15,COCC(=O)N1CCOC(c2ccc(N(C)C)cn2)C1 (centres undefined),-13.1
16,Cc1ncsc1CN1CC[C@H](O)[C@@H](n2cnc3c(N)ncnc32)CC1,-10.8
17,Cc1cc(CN(C)Cc2ncc(-c3ccccc3)o2)no1,-13.8
18,CCOCCNC(=O)c1cnc(Sc2nccn2C)c(Cl)c1,-44.6
19,COc1cc(F)ccc1NC(=O)NC(C)C(=O)NC(C)(C)C (centres undefined),-6.1
20,O=S(=O)(c1ccc(Cl)s1)N1CCCC(c2ncc[nH]2)C1 (centres undefined),6.68
21,Cc1cc(NC(=O)C2CCN(c3ncccc3C#N)CC2)no1,3.54
22,O=C1CCCN1CCCN1CCCCC1Cn1cncn1 (centres undefined),-0.358
23,COc1ccc(-c2nc(CCNC(=O)NC3CCC(O)CC3)co2)cc1 (centres undefined),7.66
24,CC(C)COc1cncc(N2CCCN(c3ncccn3)CC2)n1,-2.38
25,COCc1cc(N(C)Cc2ncnn2C)nc(C(C)(C)C)n1,6.39
26,COc1ccc2c(c1)CCCN2C(=O)CN1CCOC(C)C1 (centres undefined),2.59
27,COCC(=O)N1CCN(C(=O)C2(c3ccc(C)c(OC)c3)CC2)CC1,-8.19

row,SMILES,cytotoxicity at 10 µM [%]
1,Cc1nn(C)c(C)c1CC(=O)N1CCCC(CNS(C)(=O)=O)C1 (centres undefined),3.3
2,NCC1(c2cccc(F)c2)CCOCC1,-7.87
3,CNS(=O)(=O)c1cccc(C(C)NCc2cccc(O)c2)c1 (centres undefined),1.14
4,O=C(NCc1nnc2n1CCC2)N(Cc1ccc(F)cc1)C1CC1,-5.31
5,CCOc1cc(C)nc(N2CCN(Cc3nccn3CC)CC2)n1,-3.81
6,CSCC(CCO)NC(=O)Nc1cc(F)ccc1C (centres undefined),-1.8
7,COc1cc(OC)cc(C2(O)CCN(Cc3ncc(C)o3)CC2)c1,17
8,CN(Cc1ccc(C#N)cc1)Cn1nccc1-c1cccnc1,8.4
9,CCN(C)S(=O)(=O)NCC1(c2ccccc2Br)CC1,1.22
10,Cc1cccc(N2N=C(C(=O)NC(C)Cn3cccn3)CCC2=O)c1 (centres undefined),0.479
11,CCN1CCC(NC(=O)Cc2csc(C(C)(C)C)n2)CC1,-16.3
12,NC(=O)[C@@H]1Cc2ccccc2CN1S(=O)(=O)N1CCCCC1,3.33
13,Cn1cnnc1C1CCN(C(=O)c2cc(-c3ccccc3)on2)CC1,3.77
14,Cc1noc(CS(=O)(=O)C(C)C(=O)N(C)c2ccccc2)n1 (centres undefined),9.26
15,CC(OCC1CC1)C(=O)Nc1ncccc1I (centres undefined),12.1
16,CN(C(=O)Cn1nnnc1C(C)(C)C)c1ccccc1,-48.4
17,O=C(NCc1cc[nH]n1)N1CCC(Oc2ccccc2Cl)CC1,8.16
18,CN(C)C(C(=O)Nc1nccs1)c1c(F)cccc1Cl (centres undefined),-44.4
19,CCN(Cc1noc(CC(C)C)n1)Cc1ccccc1Cl,-50.6
20,CC(=O)N1CCO[C@@H]2CN(S(=O)(=O)C3CC3)C[C@@H]2C1,-104
21,CCN(C(=O)c1ccc2nnc(C3CCN(C(C)=O)C3)n2c1)C(C)C (centres undefined),-107
22,O=C(Cc1ccccc1)N1CCC2(CC1)CN(c1ncccn1)CCO2,-72.3
23,COCC(=O)N1C[C@H]2CN(Cc3cccc(F)c3)C(=O)[C@H]2C1,-83.5
24,CC(=O)N1CCC2(CCN(C(=O)c3ccc(Cl)c(C(F)(F)F)c3)C2)C1 (centres undefined),-85.8
25,CN(C)CCNC(=O)CCC1CCN(C(=O)c2ccc(Cl)cc2O)CC1,-11.7
26,Cc1ccc(-c2nc(CN3C[C@@H](C)NC[C@@H]3C)c(C)o2)s1,-11.7
27,Cc1cc(N2CCN(Cc3ccsc3)C(CCO)C2)nc(N)n1 (centres undefined),-7.3

# From ChEMBL document CHEMBL4513216, “Probing the Open Global Health Chemical Diversity Library for Multistage-Active Starting Points for Next-Generation Antimalarials” (ACS Infect Dis, 2020)
